Compound activity from PubChem BioAssay.
Hits are enriched below; roughly 0.72% of the tested compounds scored in any of these assays.
mIAP inh = blocks mouse intestinal alkaline phosphatase. purified mouse IAP, CDP-Star luminescence, 30 min. inhibition, % at 10 µM. 330,000 compounds, 0.2% hits;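 active = inhibition of at least 40% at 10 µM in the primary screen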;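 note: plate controls were DMSO with enzyme for no effect and no enzyme wells for full effect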
mIAP activ = mouse IAP activation; muIAP, CDP-Star luminescence, 30 min; active compounds read high; 1 = vehicle-only enzyme signal, 0 = enzyme-free wells; activation factor at 10 µM; 330,000 compounds, 0.24% hits;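 active = activation factor of at least 2 at 20 µM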
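Assay system: mouse IAP enzyme / Compound: DMSO-dissolved test compounds / Timing: 30 min, room temperature / Measured by: luminescence from enzymatic CDP-Star hydrolysis / Control set: DMSO-only wells, enzyme-free buffer wells as negative control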
bIAP inh = intestinal alkaline phosphatase (bovine) inhibition | purified bovine IAP, CDP-star luminescence, 30 min | inhibition, % at 20 µM | 190,000 tested, under 10 active;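 active = over 50% inhibition of intestinal alkaline phosphatase at 20 µM in the single-dose screen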
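System: purified bovine intestinal alkaline phosphatase (IAP) enzyme; Input: IAP diluted 1/65,000,000 in the well; Measured by: CDP-star luminescence signal; Compound dosing: 20 µM single dose; Incubation: 30 min reaction at room temperature.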
hIAP activ = increases human intestinal alkaline phosphatase activity | activation factor at 10 µM | purified human IAP, CDP-Star luminescence, 30 min; active compounds read high; 1 = vehicle-only enzyme, 0 = enzyme-free background | P09923 | 330,000 compounds, 0.16% hits | AID 2524;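 active = activation factor of the enzyme at least 2-fold when tested at 20 µM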
Target sequence (P09923 whole entry, looked up): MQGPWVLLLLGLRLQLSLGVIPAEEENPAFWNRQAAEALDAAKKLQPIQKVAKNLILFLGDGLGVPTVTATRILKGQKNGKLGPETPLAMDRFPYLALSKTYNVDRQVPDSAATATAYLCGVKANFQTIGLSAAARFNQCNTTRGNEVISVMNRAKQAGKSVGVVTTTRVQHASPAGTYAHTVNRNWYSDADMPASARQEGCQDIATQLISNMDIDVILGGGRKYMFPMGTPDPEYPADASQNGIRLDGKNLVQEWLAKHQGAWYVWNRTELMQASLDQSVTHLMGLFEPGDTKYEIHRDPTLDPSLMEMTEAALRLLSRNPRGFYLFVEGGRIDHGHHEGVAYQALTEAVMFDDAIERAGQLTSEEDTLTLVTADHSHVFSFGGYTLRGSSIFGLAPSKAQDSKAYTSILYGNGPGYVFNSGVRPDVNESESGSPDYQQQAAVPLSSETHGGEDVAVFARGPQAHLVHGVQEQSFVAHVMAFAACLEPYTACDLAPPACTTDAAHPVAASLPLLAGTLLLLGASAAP
hIAP block = human IAP inhibition; P09923; purified IAP, CDP-Star luminescence, 30 min; inhibition, % at 10 µM; 330,000 compounds, 0.12% hits; AID 2544;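 active = inhibition reaching a set limit with compound at 10 µM in the primary screen, cut at about 35% in these data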;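 note: plate controls were DMSO wells with enzyme for no effect and no-enzyme buffer wells for full effect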
bIAP activator = intestinal alkaline phosphatase (bovine) activation. 200,000 compounds, 0.17% hits. AID 1016. activation factor at 20 µM. purified bovine IAP, CDP-star luminescence, 30 min; active compounds read high; fold of DMSO-control signal, blank-subtracted;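 active = activation factor of 2 or more at 20 µM, a signal rise over negative controls twice the positive control's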
Numbers without * were called inactive; i = inactive; / = no result shown.

SMILES	mIAP inh	mIAP activ	bIAP inh	hIAP activ	hIAP block	bIAP activator
CCOC(=O)C1=C(CCc2ccccc2)NC(=O)NC1c1ccc(C#N)cc1 (stereo not given)	-22.6	1.23	/	0.959	4.1	/
COC(=O)c1ccc(NC(=O)Nc2ccc(F)c(Cl)c2)cc1	-128.8	2.29*	-0.8	1.29	-29.3	1
O=C(NCc1ccccc1)C(=O)Nc1nc(-c2ccccc2)cs1	-0.7	1.01	/	1.1	-10.2	/
CCCC(=O)OCCNc1cc(SCc2ccco2)c2nonc2c1[N+](=O)[O-]	48.9*	0.511	30.5	0.928	7.2	0.7
COc1cccc(N2CCN(C(=O)c3oc4ccccc4c3NC(=O)Cc3ccc(OC)c(OC)c3)CC2)c1	-12.5	1.12	/	1.26	-25.6	/
CSCc1nc2sc(C(=O)Nc3nc(C)cs3)c(C)c2c(=O)[nH]1	41.5*	0.585	-11.6	0.923	7.7	1.1
OCCNCCO	4.1	0.959	/	1.08	-8.4	/
COc1cc(/C=C2\SC(=S)N(NC(=O)c3cccc(O)c3)C2=O)ccc1O	28.6	0.714	/	0.739	26.1	/
C[C@H](CO)N1C[C@H](C)[C@@H](CN(C)C(=O)Nc2ccc(C(F)(F)F)cc2)Oc2ccc(NC(=O)Nc3ccc4c(c3)OCO4)cc2C1=O	-138.5	2.38*	/	0.929	7.1	/
CCCCNC(=S)Nc1ccc(Cl)cc1	-19.6	1.2	6.5	0.897	10.3	0.9
Cc1ccc(OCCCn2c(CO)nc3ccccc32)cc1	3.1	0.969	i	1.22	-22.2	6.7*
O=C(CSc1nnc(-c2ccc3c(c2)OCO3)o1)Nc1c(F)cccc1F	54.9*	0.451	/	1.22	-21.5	/
O=C(c1ccc(F)cc1)C1CCN(C(=S)NCC2CCCO2)CC1 (stereo not given)	-1.6	1.02	13.3	1.02	-2.5	0.9
O=C1C(Nc2ccccc2)=C(N2CCCCC2)C(=O)c2ccccc21	-0.3	1	15.9	0.961	3.9	0.8
CC(C1CC2CCC1C2)N1CC(O)=C(c2nc3ccccc3[nH]2)C1=N (stereo not given)	-3.5	1.03	/	1.84	-83.7	/
O=C(CNC(=O)c1ccc(Br)o1)NC1CCCCC1	1.6	0.984	/	1.18	-18.0	/
COCCNC(=O)/C=C/c1c(Cl)cccc1Cl	5.1	0.949	6.8	0.647	35.3*	0.9
CCN(CC)CCn1c(=N)n(CC(=O)c2ccc(C)cc2)c2ccccc21	40.9*	0.591	/	1.03	-2.8	/
O=[N+]([O-])c1ccc(O)c(/C=N/n2cnc3ccccc32)c1	2.9	0.971	8.6	0.873	12.7	0.9
COc1ccc2c(c1)c(=O)cc(C)n2CC(=O)NCc1ccco1	-1.0	1.01	-429.9	1.09	-8.6	5.3*
O=C(Oc1c(Br)cc([N+](=O)[O-])cc1Br)c1cccnc1	-0.5	1	-3.4	2.33*	-133.2	1
COc1ccc(OCCNC(=O)Nc2cc(F)c(F)cc2Cl)cc1	-86.5	1.86	-5.1	1.11	-10.9	1.1
COc1ccc(C(C)NC(=S)NCc2ccc(F)cc2)cc1 (stereo not given)	-32.9	1.33	/	0.95	5.0	/
CN(C)c1cccc(C(=O)OCCCC(=O)c2ccc(F)cc2)c1	7.8	0.922	/	0.931	6.9	/
C[C@@H]1CN([C@@H](C)CO)C(=O)c2cccc(NC(=O)C3CCCCC3)c2O[C@@H]1CN(C)C(=O)NC1CCCCC1	-8.0	1.08	/	1.29	-29.1	/
SMILES	mIAP inh	mIAP activ	bIAP inh	hIAP activ	hIAP block	bIAP activator
O=C(NCC1OCCc2ccccc21)c1ccc(NC(=O)c2ccc(Cl)cc2)cc1 (stereo not given)	-3.7	1.04	2.0	0.775	22.5	1
O=C(O)c1ccc(NC(=S)NC2CCCCC2)cc1	-2.6	1.03	1.0	0.867	13.3	1
COc1cccc(CNC(=O)CSc2nnc3c(n2)[nH]c2ccccc23)c1	0.2	0.998	/	1.11	-11.0	/
N#Cc1ccc(NC(=O)Nc2ccc(Oc3ccc(NC(=O)Nc4ccc(C#N)cc4)cc3)cc2)cc1	-144.2	2.44*	/	1.12	-11.9	/
Cc1ccc(CNC(=O)Nc2ccc3c(c2)N(C)C(=O)CS3)cc1	-107.2	2.07*	16.9	0.914	8.6	0.8
CC(=O)OCC(=O)[C@@]1(O)CC[C@H]2[C@@H]3CCC4=CC(=O)C=C[C@]4(C)[C@H]3[C@@H](O)C[C@@]21C	-17.4	1.17	/	1.05	-5.4	380*
CC(CNC(=S)Nc1cc(F)cc(F)c1)CSc1ccc(Cl)cc1 (stereo not given)	-218.8	3.19*	26.4	1.22	-22.0	0.7
S=C(Nc1cccc(Cl)c1)NC1CC2CCCC(C1)N2C1CCCC1 (stereo not given)	-119.6	2.2*	-0.9	1.04	-3.7	1
Cn1ncc2c(NNC(=O)c3ccc(O)cc3)ncnc21	29.8	0.702	-33.4	1.19	-19.2	1.3
CCOc1ccc(-c2c(C(=O)N/N=C/c3cccnc3)nnn2-c2nonc2N)cc1	0.3	0.997	/	1.16	-15.5	/
Cc1ccccc1-c1cc(C(=O)NCc2cccc(Br)c2)n(CC2CC(c3cccnc3)=NO2)n1 (stereo not given)	-100.0	2*	/	1.04	-4.1	/
CCOC(=O)c1c(C)n(-c2ccc(C)cc2)c2ccc(OCC(O)CNCCCO)cc12 (stereo not given)	-0.1	1	-99.0	1.02	-2.5	2*
CCn1nc(C)c(/C=N/NC(=O)c2ccc3c(c2)c(C)c(C)n3Cc2ccccc2)c1C	-326.2	4.26*	i	0.84	16.0	7*
CCc1ccc(CNC(=O)CCn2ccc3cc(S(=O)(=O)N4CCCC4)ccc32)cc1	-13.9	1.14	/	1.48	-48.1	/
COc1cccc(OCCNC(=O)Nc2cc(F)c(F)cc2Cl)c1	-132.9	2.33*	-9.5	1.13	-13.4	1.1
COCCN(C(=O)CCC(=O)Nc1ccccn1)C(C(=O)NCCC(C)C)c1ccc(F)cc1 (stereo not given)	-9.6	1.1	/	1.15	-14.7	/
CN(C)Cc1ccccc1Sc1cccc2ccccc12	/	/	-127.0	/	/	2.3*
Cc1cccc(N(CC(N)=O)C2SC(=O)N(c3ccccc3)C2=O)c1 (stereo not given)	18.4	0.816	-4.3	1.03	-2.6	1
O=C(Nc1cccc(C(F)(F)F)c1)Nc1ccc(N2CCCC2)c(S(=O)(=O)Nc2ccccc2Cl)c1	-109.7	2.1*	30.3	1.12	-12.1	0.7
CSCc1ccc(C(=O)OCc2nc3ccccc3s2)o1	4.1	0.959	/	0.98	2.0	/
Fc1ccc(CNC(=S)Nc2cccc(C(F)(F)F)c2)cc1	-162.1	2.62*	2.5	1.18	-18.1	1
Fc1cccc(/C=N/Nc2cc(N3CCOCC3)ncn2)c1	5.8	0.942	/	1.03	-2.8	/
